The source of these data is ChEMBL document CHEMBL4673404, “Covalent Inhibition of Wild-Type HIV-1 Reverse Transcriptase Using a Fluorosulfate Warhead” (ACS Med Chem Lett, 2021).

The target in data set [1] is T1, Human immunodeficiency virus type 1 reverse transcriptase (Human immunodeficiency virus 1, UniProt Q72547). Description: Covalent inhibition of recombinant wild type HIV-1 reverse transcriptase using poly(rA)350/oligo(dT)16 as template/primer preincubated followed by substrate addition measured after 30 mins by pico-green reagent based fluorescence analysis.
Data set [2] in a line: Cytotoxicity against human MT2 cells assessed as cell growth inhibition after 5 days by MTT assay. It counts as cell-based. The conditions noted are these: time 5 day. The method in brief:
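Human MT-2 T-cells were used in the same assay as the HIV-1 IIIB infection-protection test. CC50 was taken as the concentration inhibiting MT-2 cell growth by 50%, with measurements in triplicate.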
For orientation: Formazan colour is commonly taken as a measure of viable cells.

The target in data set [3] is T1, Human immunodeficiency virus type 1 reverse transcriptase. Description: Covalent inhibition of recombinant wild type HIV-1 reverse transcriptase using poly(rA)350/oligo(dT)16 as template/primer preincubated followed by substrate addition measured after 48 hrs by pico-green reagent based fluorescence analysis. The method in brief: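 Recombinant WT HIV-1 RT preincubated with inhibitor or DMSO control (1 h for line 3, 48 h for line 4). Substrate solution with r(A)350 template and d(T)16 primer then added, reacted 30 min at room temperature, and quenched with EDTA. Product quantified with PicoGreen by fluorescence (ex 485, em 520 nm). Triplicate runs, normalized to DMSO controls to give IC50.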

Data set [4] in a line: Covalent inhibition of HIV-1 reverse transcriptase Tyr181Cys mutant. Also on record: species or system Human immunodeficiency virus 1.
Data set [5] deals with T1, Human immunodeficiency virus type 1 reverse transcriptase. Description: Inhibition of recombinant wild type HIV-1 reverse transcriptase using poly(rA)350/oligo(dT)16 as template/primer preincubated for 1 hr followed by substrate addition measured after 30 mins by pico-green reagent based fluorescence analysis. The method in brief: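 Recombinant wild-type HIV-1 RT preincubated 1 h with inhibitor or DMSO. Substrate of r(A)350 template and d(T)16 primer then added, 30 min at room temperature. Quenched with EDTA, product detected with PicoGreen by fluorescence (ex 485/em 520 nm). Triplicate runs, normalized to DMSO controls to give IC50.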

Structures are written as SMILES. A value given as a limit tells only on which side of the number the result lay.

A word on the IC50: it is the concentration that gives 50% inhibition. For orientation: CC50 means the concentration at which the toxic effect on the cells reaches its halfway point.

`N#C/C=C/c1cc(Cl)cc(Oc2ccc(OS(=O)(=O)F)cc2OCCn2ccc(=O)[nH]c2=O)c1`: the IC50 in data set [1] is 119 nM. The CC50 at 120 h in data set [2] stood at 45000 nM.
On to `N#Cc1ccc2c(Oc3ccc(OS(=O)(=O)F)cc3OCCn3ccc(=O)[nH]c3=O)cccc2c1`, for which the IC50 in data set [1] was 82.3 nM. Further, in data set [2], the CC50 at 120 h came out at 62000 nM.
Consider `Cc1ccnc2c1NC(=O)c1cccnc1N2C1CC1` [NEVIRAPINE], for which the CC50 at 120 h in data set [2] was over 100000 nM.
`N#Cc1ccc2c(Oc3ccc(OS(=O)(=O)F)cc3OCCn3ccc(=O)[nH]c3=O)cc(Cl)cc2c1`: the IC50 in data set [1] came out at 14.7 nM. Besides, the CC50 at 120 h in data set [2] is 15000 nM.
In the case of `N#Cc1cc(Cl)cc(Oc2ccc(OS(=O)(=O)F)cc2Cl)c1`, the IC50 in data set [1] is 4900 nM. The CC50 at 120 h in data set [2] is 50000 nM.
As to `Cc1cc(/C=C/C#N)cc(C)c1Nc1ccnc(Nc2ccc(C#N)cc2)n1` [RILPIVIRINE], the IC50 in data set [1] was determined as 38 nM. Moreover, the cytotoxic concentration (CC50) at 120 h in data set [2] worked out at 8000 nM.
As to `Cn1c(=O)ccn(CCOc2cc(OS(=O)(=O)F)ccc2Oc2cccn3cc(C#N)cc23)c1=O`, the IC50 turned out to be 1110 nM in data set [3], 164 nM in data set [1] and 202 nM in data set [4]. In addition, the CC50 at 120 h in data set [2] was 75000 nM.
On to `N#C/C=C/c1cc(F)cc(Oc2ccc(OS(=O)(=O)F)cc2OCCn2ccc(=O)[nH]c2=O)c1`, for which the IC50 in data set [1] turned out to be 150 nM. Further, the CC50 at 120 h in data set [2] is 42000 nM.
Regarding `Cn1c(=O)ccn(CCOc2cc(S(=O)(=O)F)ccc2Oc2cc(Cl)cc(C#N)c2)c1=O`, the IC50 in data set [1] was 375 nM. In addition, in data set [2], the CC50 at 120 h came to 60000 nM.
With `N#Cc1cc2c(Oc3ccc(OS(=O)(=O)F)cc3OCCn3ccc(=O)[nH]c3=O)cc(F)cn2c1`, the results for the IC50 in data set [3], in data set [1] and in data set [4] were 429 nM, 64 nM and 63 nM, respectively. For the same compound, in data set [2], the CC50 at 120 h was 55000 nM.
In the case of `N#Cc1cc(Cl)cc(Oc2cc(OS(=O)(=O)F)ccc2OCCn2ccc(=O)[nH]c2=O)c1`, the CC50 at 120 h in data set [2] was determined as 100000 nM.
As for `Cn1c(=O)ccn(CCOc2cc(OS(=O)(=O)F)ccc2Oc2cc(Cl)cc(C#N)c2)c1=O`, the IC50 in data set [1] was found to be 246 nM. In addition, in data set [2], the CC50 at 120 h came to 40000 nM.
With `N#C/C=C/c1cc(Cl)cc(Oc2ccc(Cl)cc2OCCn2ccc(=O)[nH]c2=O)c1`, the IC50 in data set [5] came to 3 nM. Moreover, the CC50 at 120 h in data set [2] was determined as 10000 nM.
`N#Cc1cc(Cl)cc(Oc2ccc(OS(=O)(=O)F)cc2OCCn2ccc(=O)[nH]c2=O)c1`: the IC50 came out at 163 nM in data set [3], 103 nM in data set [1] and 45 nM in data set [4]. The CC50 at 120 h in data set [2] was found to be 66000 nM.
Regarding `N#Cc1cc(Cl)cc(Oc2cc(OS(=O)(=O)F)ccc2Cl)c1`, in data set [1], the IC50 was 833 nM. For the same compound, in data set [2], the CC50 at 120 h came to 78000 nM.
Regarding `N#Cc1cc(Cl)cc(Oc2ccc(S(=O)(=O)F)cc2OCCn2ccc(=O)[nH]c2=O)c1`, the IC50 in data set [1] is 5000 nM. For the same compound, in data set [2], the CC50 at 120 h was determined as 90000 nM.
Consider `N#Cc1cc2c(Oc3ccc(OS(=O)(=O)F)cc3OCCn3ccc(=O)[nH]c3=O)cc(Cl)cn2c1`, for which the 50% inhibitory concentration (IC50) in data set [1] turned out to be 42.4 nM; in data set [4] it was 41 nM. Further, in data set [2], the CC50 at 120 h came to 26000 nM.
